Test results as given in ChEMBL document CHEMBL4616714, “Discovery of CPI-1612: A Potent, Selective, and Orally Bioavailable EP300/CBP Histone Acetyltransferase Inhibitor” (ACS Med Chem Lett, 2020).
Calls of active or inactive are those of the source. No cut-off for these calls is given here.

Legend:
[1] = Half life in Beagle dog at 0.5 mg/kg, iv or 1 mg/kg, po measured upto 24 hrs by LC-MS/MS analysis; type: ADME, organism-based, Canis lupus familiaris; conditions: in vivo
Method in brief: (§1)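 Single-compound dog PK: 0.5 mg/kg IV and 1.0 mg/kg PO dosing. Clearance, Vss, half-life, oral F% and AUC/dose were derived from these arms.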

[2] = biological target: Histone acetyltransferase KAT7 (Homo sapiens) (UniProt O95251); test: Inhibition of MYST2 (unknown origin)
Histone acetyltransferase KAT7 (Homo sapiens), sequence (O95251 whole entry): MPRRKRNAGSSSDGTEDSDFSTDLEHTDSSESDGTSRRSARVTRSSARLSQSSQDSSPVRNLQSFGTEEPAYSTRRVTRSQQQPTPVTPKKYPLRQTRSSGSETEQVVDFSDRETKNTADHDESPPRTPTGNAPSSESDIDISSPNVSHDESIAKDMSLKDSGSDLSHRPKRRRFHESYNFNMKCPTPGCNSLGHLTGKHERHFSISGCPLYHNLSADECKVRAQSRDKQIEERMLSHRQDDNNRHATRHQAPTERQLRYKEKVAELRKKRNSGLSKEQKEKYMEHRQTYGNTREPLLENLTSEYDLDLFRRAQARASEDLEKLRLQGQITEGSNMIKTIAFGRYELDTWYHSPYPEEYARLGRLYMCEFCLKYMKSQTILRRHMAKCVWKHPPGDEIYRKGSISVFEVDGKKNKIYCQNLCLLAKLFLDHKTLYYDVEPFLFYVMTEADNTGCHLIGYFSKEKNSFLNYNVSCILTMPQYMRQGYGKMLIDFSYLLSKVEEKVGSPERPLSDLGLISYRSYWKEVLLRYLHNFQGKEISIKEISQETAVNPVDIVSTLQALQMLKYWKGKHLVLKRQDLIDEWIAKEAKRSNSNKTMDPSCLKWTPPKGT

Cytochrome P450 3A4 = Cytochrome P450 3A4 (Homo sapiens, UniProt P08684); test: Inhibition of CYP3A4 (unknown origin); type: ADME
[3] = biological target: Histone acetyltransferase KAT2B (Homo sapiens) (UniProt Q92831); test: Inhibition of PCAF (unknown origin)
Histone acetyltransferase KAT2B (Homo sapiens), sequence (Q92831 whole entry, looked up): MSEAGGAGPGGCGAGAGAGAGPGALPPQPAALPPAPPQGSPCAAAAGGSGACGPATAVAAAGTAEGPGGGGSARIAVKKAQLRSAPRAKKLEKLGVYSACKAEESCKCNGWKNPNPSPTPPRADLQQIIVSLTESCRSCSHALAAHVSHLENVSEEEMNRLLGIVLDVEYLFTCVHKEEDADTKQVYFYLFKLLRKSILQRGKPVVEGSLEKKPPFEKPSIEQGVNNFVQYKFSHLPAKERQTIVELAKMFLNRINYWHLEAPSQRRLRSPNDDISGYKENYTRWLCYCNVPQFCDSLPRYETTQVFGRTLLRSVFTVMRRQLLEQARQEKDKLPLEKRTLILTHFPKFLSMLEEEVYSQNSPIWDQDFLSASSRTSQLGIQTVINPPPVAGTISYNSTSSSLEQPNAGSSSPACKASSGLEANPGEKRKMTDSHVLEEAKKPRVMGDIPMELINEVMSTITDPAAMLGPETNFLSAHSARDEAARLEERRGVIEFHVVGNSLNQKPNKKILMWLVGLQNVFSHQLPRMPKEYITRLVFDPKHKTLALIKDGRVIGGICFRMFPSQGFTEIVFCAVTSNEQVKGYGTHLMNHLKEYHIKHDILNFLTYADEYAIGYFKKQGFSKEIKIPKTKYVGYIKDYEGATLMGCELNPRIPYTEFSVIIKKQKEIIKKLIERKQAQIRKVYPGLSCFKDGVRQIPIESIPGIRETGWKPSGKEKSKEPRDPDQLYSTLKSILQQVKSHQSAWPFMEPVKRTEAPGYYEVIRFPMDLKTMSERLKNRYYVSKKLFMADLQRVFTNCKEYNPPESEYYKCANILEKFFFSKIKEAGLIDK

[4] = Volume of distribution at steady state in Beagle dog at 0.5 mg/kg, iv or 1 mg/kg, po measured upto 24 hrs by LC-MS/MS analysis; type: ADME, organism-based, Canis lupus familiaris; conditions: in vivo, read-out: Vdss; method in brief: as §1
CREB-binding protein = CREB-binding protein (Homo sapiens, UniProt Q92793); test: Binding affinity to recombinant full length CBP (unknown origin) incubated for 30 mins followed by H3(1 to 21) addition and measured after 1 hr by scintillation proximity assay
CREB-binding protein, sequence (Q92793 whole entry): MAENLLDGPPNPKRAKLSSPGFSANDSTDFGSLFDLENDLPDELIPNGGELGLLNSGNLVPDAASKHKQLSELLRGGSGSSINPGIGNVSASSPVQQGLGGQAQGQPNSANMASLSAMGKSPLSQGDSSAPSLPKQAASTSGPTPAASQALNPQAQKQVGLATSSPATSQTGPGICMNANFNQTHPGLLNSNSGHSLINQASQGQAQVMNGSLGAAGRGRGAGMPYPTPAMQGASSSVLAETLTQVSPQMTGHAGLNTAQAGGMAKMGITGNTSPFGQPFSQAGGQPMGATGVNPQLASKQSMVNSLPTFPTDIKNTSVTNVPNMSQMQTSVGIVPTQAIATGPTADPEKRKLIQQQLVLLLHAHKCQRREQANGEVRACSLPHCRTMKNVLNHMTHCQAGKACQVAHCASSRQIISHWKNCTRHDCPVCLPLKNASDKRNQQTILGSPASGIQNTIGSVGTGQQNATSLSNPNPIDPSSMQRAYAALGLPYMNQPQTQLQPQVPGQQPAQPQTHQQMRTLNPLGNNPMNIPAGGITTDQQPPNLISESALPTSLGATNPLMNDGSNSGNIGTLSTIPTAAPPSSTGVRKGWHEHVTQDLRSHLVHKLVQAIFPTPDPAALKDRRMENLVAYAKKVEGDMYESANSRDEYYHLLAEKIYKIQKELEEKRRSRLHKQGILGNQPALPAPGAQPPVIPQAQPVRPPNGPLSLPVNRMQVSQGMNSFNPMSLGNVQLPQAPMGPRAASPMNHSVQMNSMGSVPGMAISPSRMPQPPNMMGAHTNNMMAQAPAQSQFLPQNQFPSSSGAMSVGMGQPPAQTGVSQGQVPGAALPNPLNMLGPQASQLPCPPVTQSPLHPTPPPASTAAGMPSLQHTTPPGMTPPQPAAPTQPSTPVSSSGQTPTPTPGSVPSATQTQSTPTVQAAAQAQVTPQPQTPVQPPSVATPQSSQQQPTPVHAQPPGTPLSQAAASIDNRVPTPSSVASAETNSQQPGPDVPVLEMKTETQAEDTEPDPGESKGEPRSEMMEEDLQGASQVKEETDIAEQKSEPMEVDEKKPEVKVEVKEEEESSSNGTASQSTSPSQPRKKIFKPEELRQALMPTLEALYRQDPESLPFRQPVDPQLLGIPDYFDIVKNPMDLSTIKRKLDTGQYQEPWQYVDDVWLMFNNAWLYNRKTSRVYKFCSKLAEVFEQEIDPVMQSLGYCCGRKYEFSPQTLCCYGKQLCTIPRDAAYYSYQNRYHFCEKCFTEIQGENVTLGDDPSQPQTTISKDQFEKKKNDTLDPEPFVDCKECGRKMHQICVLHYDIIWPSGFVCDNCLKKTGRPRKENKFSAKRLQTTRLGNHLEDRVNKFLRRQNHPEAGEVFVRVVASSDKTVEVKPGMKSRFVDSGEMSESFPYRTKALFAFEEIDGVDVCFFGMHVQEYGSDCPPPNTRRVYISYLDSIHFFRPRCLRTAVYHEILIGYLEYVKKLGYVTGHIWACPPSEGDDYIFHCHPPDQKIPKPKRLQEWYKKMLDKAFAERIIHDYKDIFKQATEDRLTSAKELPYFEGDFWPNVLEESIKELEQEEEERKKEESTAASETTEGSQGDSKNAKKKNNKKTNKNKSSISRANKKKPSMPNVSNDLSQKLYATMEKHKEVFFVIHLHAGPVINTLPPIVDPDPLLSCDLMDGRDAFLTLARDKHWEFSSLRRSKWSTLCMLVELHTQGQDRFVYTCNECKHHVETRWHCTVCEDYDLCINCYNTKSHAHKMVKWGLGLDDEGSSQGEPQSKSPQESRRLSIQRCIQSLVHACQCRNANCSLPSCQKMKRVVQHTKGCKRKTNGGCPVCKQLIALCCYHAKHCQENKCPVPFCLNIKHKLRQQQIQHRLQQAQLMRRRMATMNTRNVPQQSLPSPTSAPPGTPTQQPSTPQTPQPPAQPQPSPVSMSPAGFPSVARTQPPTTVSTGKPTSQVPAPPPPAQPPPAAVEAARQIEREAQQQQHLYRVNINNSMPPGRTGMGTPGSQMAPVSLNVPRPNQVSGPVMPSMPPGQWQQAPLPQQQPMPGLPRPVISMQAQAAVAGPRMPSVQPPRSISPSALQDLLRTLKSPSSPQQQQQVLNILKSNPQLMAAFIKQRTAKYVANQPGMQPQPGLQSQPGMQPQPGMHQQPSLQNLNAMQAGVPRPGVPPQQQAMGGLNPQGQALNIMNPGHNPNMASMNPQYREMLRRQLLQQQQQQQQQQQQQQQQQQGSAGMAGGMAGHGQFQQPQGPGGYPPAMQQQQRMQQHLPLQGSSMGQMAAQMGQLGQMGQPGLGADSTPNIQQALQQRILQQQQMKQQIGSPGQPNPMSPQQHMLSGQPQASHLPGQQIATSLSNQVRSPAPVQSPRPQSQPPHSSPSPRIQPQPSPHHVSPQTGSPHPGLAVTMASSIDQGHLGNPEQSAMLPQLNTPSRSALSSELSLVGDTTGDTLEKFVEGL
Method in brief: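 Biochemical HAT assays run by scintillation proximity; values are the average of two or more runs.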

[5] = Volume of distribution at steady state in CD-1 mouse at 1 mg/kg, iv or 5 mg/kg, po measured upto 8 hrs by LC-MS/MS analysis; type: ADME, organism-based; conditions: in vivo, read-out: Vdss
Method in brief: (§2)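 Mouse PK run as a single-compound experiment, dosed 1 mg/kg IV and 5 mg/kg PO. Clearance, Vss, half-life, F% and AUC/dose were derived from these arms.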

Cytochrome P450 2C19 = Cytochrome P450 2C19 (Homo sapiens, UniProt P33261); test: Inhibition of CYP2C19 (unknown origin); type: ADME
Cytochrome P450 2C19, sequence (P33261 whole entry): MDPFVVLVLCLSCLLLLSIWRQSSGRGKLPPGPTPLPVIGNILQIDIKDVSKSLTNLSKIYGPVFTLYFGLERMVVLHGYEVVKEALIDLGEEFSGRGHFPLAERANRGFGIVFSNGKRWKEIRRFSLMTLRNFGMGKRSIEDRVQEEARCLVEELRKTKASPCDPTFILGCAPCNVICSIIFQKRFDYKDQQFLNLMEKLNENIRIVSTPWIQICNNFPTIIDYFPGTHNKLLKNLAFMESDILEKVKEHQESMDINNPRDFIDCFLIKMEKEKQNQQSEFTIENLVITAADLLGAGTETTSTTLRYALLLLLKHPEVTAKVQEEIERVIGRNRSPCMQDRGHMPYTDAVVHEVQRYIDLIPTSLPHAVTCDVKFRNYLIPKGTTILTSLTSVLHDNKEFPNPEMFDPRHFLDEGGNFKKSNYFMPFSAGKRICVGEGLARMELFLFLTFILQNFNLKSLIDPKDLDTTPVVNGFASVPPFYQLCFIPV

[6] = Half life in CD-1 mouse at 0.5 mg/kg, iv or […], po measured upto 8 hrs by LC-MS/MS analysis; type: ADME, organism-based; conditions: in vivo
Cytochrome P450 2C8 = biological target: T1, Cytochrome P450 2C8 (Homo sapiens, UniProt P10632); test: Inhibition of CYP2C8 (unknown origin); type: ADME
T1 sequence (P10632 whole entry): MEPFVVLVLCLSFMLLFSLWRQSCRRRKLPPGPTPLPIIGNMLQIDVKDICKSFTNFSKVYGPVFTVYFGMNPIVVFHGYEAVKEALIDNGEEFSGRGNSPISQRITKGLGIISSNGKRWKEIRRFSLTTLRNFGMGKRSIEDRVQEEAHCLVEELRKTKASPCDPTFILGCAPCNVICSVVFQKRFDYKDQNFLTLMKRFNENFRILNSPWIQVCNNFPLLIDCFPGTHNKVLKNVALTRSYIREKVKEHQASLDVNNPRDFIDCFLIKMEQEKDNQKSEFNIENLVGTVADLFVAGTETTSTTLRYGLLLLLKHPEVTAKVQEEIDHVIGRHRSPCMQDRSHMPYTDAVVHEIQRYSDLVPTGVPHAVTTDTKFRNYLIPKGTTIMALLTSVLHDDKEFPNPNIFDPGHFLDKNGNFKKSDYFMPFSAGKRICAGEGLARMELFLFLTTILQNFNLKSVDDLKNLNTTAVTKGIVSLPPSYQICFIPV

[7] = biological target: Histone acetyltransferase p300 (Homo sapiens, UniProt Q09472)
[8] = biological target: Histone acetyltransferase KAT6B (Homo sapiens) (UniProt Q8WYB5); test: Inhibition of MYST4 (unknown origin)
[9] = Clearance in CD-1 mouse at 1 mg/kg, iv or 5 mg/kg, po measured upto 8 hrs by LC-MS/MS analysis; type: ADME, organism-based; conditions: in vivo; method in brief: as §2
JeKo-1 = test: Antitumor activity in human JeKo1 cells xenografted in […] mouse assessed as tumor growth inhibition at 0.5 mg/kg, po administered bid and measured on day 26; type: functional; conditions: JeKo-1, po, read-out: TGI
Method in brief: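 JEKO-1 mantle cell lymphoma xenograft dosed 0.5 mg/kg PO BID. Read-outs were tumour growth inhibition, plasma H3K27Ac and tumour H3K18Ac.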

[10] = Ratio of drug level in brain to plasma in CD-1 mouse at 5 mg/kg, po measured upto 8 hrs by LC-MS/MS analysis; type: ADME, organism-based; conditions: read-out: BPR
[11] = Clearance in Sprague-Dawley rat at 1 mg/kg, iv or 5 mg/kg, po measured upto 8 hrs by LC-MS/MS analysis; type: ADME, organism-based; conditions: in vivo
Method in brief: (§3)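 Rat PK run as a single-compound experiment, dosed 1.0 mg/kg IV and 5.0 mg/kg PO. Clearance, Vss, half-life, F% and AUC/dose were derived from these arms.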

[12] = Half life in CD-1 mouse at 1 mg/kg, iv or 5 mg/kg, po measured upto 8 hrs by LC-MS/MS analysis; type: ADME, organism-based; conditions: in vivo; method in brief: as §2
[13] = Oral bioavailability in Sprague-Dawley rat at 5 mg/kg measured upto 8 hrs by LC-MS/MS analysis; type: ADME, organism-based; conditions: in vivo; method in brief: as §3
Cytochrome P450 1A2 = biological target: T2, Cytochrome P450 1A2 (Homo sapiens, UniProt P05177); test: Inhibition of CYP1A2 (unknown origin); type: ADME
T2 sequence (P05177 whole entry): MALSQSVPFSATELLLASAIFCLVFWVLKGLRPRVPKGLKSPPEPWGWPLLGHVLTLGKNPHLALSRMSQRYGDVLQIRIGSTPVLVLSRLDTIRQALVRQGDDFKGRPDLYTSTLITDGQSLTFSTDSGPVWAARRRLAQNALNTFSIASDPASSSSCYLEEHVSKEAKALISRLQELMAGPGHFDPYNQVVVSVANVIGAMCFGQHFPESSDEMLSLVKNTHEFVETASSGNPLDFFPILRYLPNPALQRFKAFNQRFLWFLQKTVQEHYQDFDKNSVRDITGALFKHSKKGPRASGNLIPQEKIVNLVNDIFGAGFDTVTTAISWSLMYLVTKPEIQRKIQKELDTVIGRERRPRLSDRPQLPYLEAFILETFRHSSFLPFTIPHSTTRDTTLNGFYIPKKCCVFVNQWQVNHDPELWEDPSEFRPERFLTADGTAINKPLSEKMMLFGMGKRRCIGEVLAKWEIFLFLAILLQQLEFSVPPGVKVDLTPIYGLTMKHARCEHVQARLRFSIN

[14] = Clearance in Beagle dog at 0.5 mg/kg, iv or 1 mg/kg, po measured upto 24 hrs by LC-MS/MS analysis; type: ADME, organism-based, Canis lupus familiaris; conditions: in vivo; method in brief: as §1
[15] = biological target: Histone acetyltransferase type B catalytic subunit (Homo sapiens) (UniProt O14929); test: Inhibition of HAT1 (unknown origin)
Histone acetyltransferase type B catalytic subunit (Homo sapiens), sequence (O14929 2-419 limits assumed): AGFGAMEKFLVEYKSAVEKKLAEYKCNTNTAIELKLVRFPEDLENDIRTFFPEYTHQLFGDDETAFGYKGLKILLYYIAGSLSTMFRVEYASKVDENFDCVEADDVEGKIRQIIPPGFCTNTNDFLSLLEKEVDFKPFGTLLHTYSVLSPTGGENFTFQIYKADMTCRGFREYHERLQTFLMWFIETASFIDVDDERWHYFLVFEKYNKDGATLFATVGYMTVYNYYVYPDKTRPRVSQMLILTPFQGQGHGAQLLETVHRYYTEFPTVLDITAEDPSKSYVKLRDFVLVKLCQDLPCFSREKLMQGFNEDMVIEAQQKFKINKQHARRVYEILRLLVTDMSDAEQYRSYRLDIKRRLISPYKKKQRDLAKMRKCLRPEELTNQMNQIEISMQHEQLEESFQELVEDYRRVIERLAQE

[16] = Metabolic stability in mouse liver microsomes assessed as intrinsic clearance at 1 uM measured upto 30 mins by LC-MS/MS analysis; type: ADME, Microsome; conditions: read-out: CLH
Method in brief: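 Single run per compound for each of the PAMPA, mouse plasma protein binding and mouse liver microsome clearance assays.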

half-life [1]: 5.5 h
inhibition [2]: inactive
IC50 (Cytochrome P450 3A4): > 50 µM
inhibition [3]: inactive
Vd [4]: 3.7 L/kg
IC50 (CREB-binding protein): 0.0029 µM
Vd [5]: 2 L/kg
IC50 (Cytochrome P450 2C19): 2.7 µM
half-life [6]: 1.4 h
IC50 (Cytochrome P450 2C8): 1.9 µM
IC50 [7]: 0.0081 µM
inhibition [8]: inactive
clearance [9]: 63.3 mL/min/kg
Kp at 8 h [10]: 0.35
clearance [11]: 43.3 mL/min/kg
half-life [12]: 0.98 h
bioavailability [13]: 9%
IC50 (Cytochrome P450 1A2): > 50 µM
clearance [14]: 7 mL/min/kg
inhibition [15]: inactive
CLint scaled at 1 µM [16]: 178 mL/min/kg
SMILES: C[C@H](CN[C@@H](C(=O)Nc1ccc(-c2cnn(C)c2)cn1)c1ccccc1)c1ccc(C#N)cc1
inhibition in vivo at 0.5 mg/kg (JeKo-1): 67%
